Bioassay records as filed in PubChem BioAssay.
This is a sample that favours compounds with a hit; in the whole collection about 0.95% have one here.
ASAP1 inh: blocks human ASAP1-stimulated Arf1 GTP hydrolysis; GDP FP detection; 0.19% of 360,000 active; AID 624377; inhibition, % at 16.5 µM; in the data active = inhibition above about 25%
CSN deneddyl inh: blocks human CSN-mediated cullin deneddylation; Purified CSN, SCF-Nedd8-OG deneddylation, fluorescence polarization; Q92905; inhibition, % at 12.5 µM; 0.38% of 360,000 active;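 active = pattern-corrected inhibition above about 35%, with an unprinted fluorescence ratio check between 0.5 and 1.5, limit read from the data, passing the limit was not always enough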
Target sequence (Q92905 whole entry, looked up, one chain of several): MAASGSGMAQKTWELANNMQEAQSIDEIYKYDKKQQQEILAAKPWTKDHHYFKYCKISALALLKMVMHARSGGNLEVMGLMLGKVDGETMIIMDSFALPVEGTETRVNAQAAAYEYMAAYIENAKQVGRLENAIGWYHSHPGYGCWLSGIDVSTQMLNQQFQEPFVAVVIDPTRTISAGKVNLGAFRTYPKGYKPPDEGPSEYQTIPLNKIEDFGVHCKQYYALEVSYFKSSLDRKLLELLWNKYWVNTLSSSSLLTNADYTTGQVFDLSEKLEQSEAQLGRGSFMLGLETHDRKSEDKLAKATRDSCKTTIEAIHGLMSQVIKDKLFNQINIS
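Material: purified human Csn5 enzyme expressed in HEK293T cells / Medium: Tris buffer pH 7.5, NaCl, DTT, Tween-20, trehalose, ovalbumin / Compound dosing: 12.5 µM single point / Schedule: 90 min incubation of compound, enzyme and substrate at room temperature / Signal: fluorescence polarization of the substrate / Control set: no-enzyme wells high, enzyme-with-substrate wells low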
HNF4A DNA FP: change in binding of human HNF4 alpha to DNA | 0.3% of 360,000 active | HNF4a-FITC DNA binding, fluorescence polarization, 1 h | activity change, % at 10 µM; in the data active = activity change above about 30%, passing the limit was not always enough
ARFGAP1 inhibitor: inhibits rat ARF GTPase activating protein 1; 0.26% of 360,000 active; Arfgap1-stimulated ARF1 GTP hydrolysis, GDP FP detection; Q62848; AID 651572; inhibition, % at 16.5 µM;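 active = inhibition above a per-plate limit, mean inhibition of low control wells plus 3 SD, cut at about 25% in these data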
Target sequence (Q62848 1-136 limits assumed): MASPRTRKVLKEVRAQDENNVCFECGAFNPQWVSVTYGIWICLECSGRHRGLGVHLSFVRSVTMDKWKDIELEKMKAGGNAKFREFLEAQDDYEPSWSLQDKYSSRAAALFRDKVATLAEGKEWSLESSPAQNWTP
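Replicates: Single well per compound | Assay system: Truncated rat Arfgap1 GAP domain | Control set: No-Arfgap1 wells (100%) versus DMSO full-reaction wells (0%) | Times: Enzyme reaction 120 min at 25 °C after 20 min preincubation | Reagent: Human ARF1(Δ1-17)-GTP substrate | Measured by: Tracer-displacement fluorescence polarization with EDTA stop, 620/688 nm | Measure: Percent inhibition of Arfgap1-stimulated GTP hydrolysis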
Each line names hits and unclear results; the compound was inactive in the other large screens.

O=C(COc1c(Cl)cc(Cl)cc1Cl)c1ccc(Cl)cc1	none
CCCCn1c(NS(=O)(=O)c2ccccc2)c(S(=O)(=O)c2ccc(C)cc2)c2nc3ccccc3nc21	CSN deneddyl inh 57
NC(=O)c1c(NC(=O)c2ccco2)sc2c1CCC2	none
Cn1cc(C(=O)c2ccccc2C(=O)O)cc1C(=O)C(Cl)(Cl)Cl	CSN deneddyl inh 43.5
COc1ccc(NC(=O)c2cc([N+](=O)[O-])ccc2N2CCCCC2)cc1	HNF4A DNA FP 31
COc1cc2c(-c3ccc(O)cc3)nc3c(c(C)nn3-c3ccccc3)c2cc1OC	HNF4A DNA FP 160
COc1ccc(NC(=O)CNC(=O)Cc2cccc3ccccc23)cc1	CSN deneddyl inh 37
COc1ccc(NC(=O)c2cc([N+](=O)[O-])ccc2N2CCCC2)cc1	none
C#CCOc1ccc(CNC[C@H]2O[C@@H](n3ccc(N)nc3=O)[C@H](O)[C@@H]2O)cc1	none
CCCCN1/C(=C/c2ccc3ccccc3[n+]2CC)Sc2ccccc21	none (no result: ASAP1 inh, ARFGAP1 inhibitor)
CCOC(=O)c1cc(-c2csc(N/N=C/c3ccccc3Cl)n2)on1	none
COc1ccc(/C=N/NC(=O)CCCOc2ccc(Cl)cc2Cl)cc1[N+](=O)[O-]	none
Cc1ccc(NCCN(C)C)c2c(=O)c3cc(O)ccc3sc12	HNF4A DNA FP 52.2
Cn1nc(C(F)(F)F)cc1-c1ccc(/C=C(\C#N)C(=O)c2ccccc2)s1	CSN deneddyl inh 68
O=C(Nc1ccc(Cn2cccn2)cc1)c1ccc(COc2ccc(Br)cc2)cc1	none
CN1CCN(c2ccc(C(=O)c3cn(-c4ccc(F)c(Cl)c4)nn3)cc2)CC1	none
O=C(Nc1cccc(-c2csc(Nc3ccc(Cl)cc3)n2)c1)c1cccc(C(F)(F)F)c1	none
O=C(/C=C/c1cn(-c2ccccc2)nc1-c1cccc(Cl)c1)N1CCN(c2ccccn2)CC1	CSN deneddyl inh 153
COc1ccc(N(C)C(=O)Nc2ccc3nsnc3c2)cc1	none
Cc1cc(C)nc(Sc2ccc(/C=C(\C#N)C(=O)Nc3ccccc3)o2)n1	HNF4A DNA FP 71
O=C(CSc1cc(Cl)ccc1Cl)NCCCn1ccnc1	none
O=C(c1cc(C2CCCCN2S(=O)(=O)Cc2ccccc2)on1)N1CCOCC1 (stereo not drawn)	none
O=C1CCCC2=C1C(c1ccc(O)c(O)c1)Nc1ccc3ccccc3c12 (stereo not drawn)	none
CCOC(=O)C1C(=O)NC(SCC(N)=O)=C(C#N)C1c1ccccc1OCC (stereo not drawn)	CSN deneddyl inh 43.0, HNF4A DNA FP 98.7
O=C1NC(=S)SC1=Cc1ccccc1Cl	none
N=C1S/C(=C\c2ccc(-c3ccccc3C(=O)O)o2)C(=O)N1c1ccc2c(c1)OCO2	none
O=C(NCCO)/C(=C\c1cccc([N+](=O)[O-])c1)NC(=O)c1cccs1	none
C#CCOCCOCCOCCNc1nc(N2CCN(C(=O)CCCCCCCCCCNC(=O)[C@H](CCCCN)n3cc(C[C@@H](C)CC)nn3)CC2)nc(N2CCN(C(=O)CCCCCCCCCCNC(=O)[C@H](CCCN=C(N)N)n3cc(C[C@@H](C)CC)nn3)CC2)n1	CSN deneddyl inh 137 (no result: ASAP1 inh, ARFGAP1 inhibitor)
COc1ccc(-n2nc3c(N4CCC(C(=O)N5CCC(C)CC5)CC4)nnc(C)c3c2C)cc1	CSN deneddyl inh 64, HNF4A DNA FP 99
O=C(Nc1cccc(-c2nc3cccnc3s2)c1)C1c2ccccc2Oc2ccccc21	CSN deneddyl inh 76, HNF4A DNA FP 47
CCOC(=O)C1=C(O)/C(=C/c2ccc(-c3ccccc3C(=O)O)o2)SC1=Nc1ccc(C)cc1	CSN deneddyl inh 50.2, HNF4A DNA FP 58.1
CCOC(=O)CN1C(=O)C(O)(CC(=O)c2cccc(OC)c2)c2ccccc21 (stereo not drawn)	ARFGAP1 inhibitor 26
O=C(O)/C=C/c1cn(Cc2ccccc2Cl)nc1-c1ccccc1	none
COc1cc([C@@H]2C[C@H]3CN(c4ccccc4)C(=O)[C@]34CCCN24)cc(OC)c1OC	none
Nc1nc2c(ncn2[C@@H]2O[C@H](C(=O)NCCc3c[nH]c4ccccc34)[C@@H](O)[C@H]2O)c(=O)[nH]1	none (no result: CSN deneddyl inh, HNF4A DNA FP)
CC1(C)Cc2c(c(N3CCOCC3)nc3sc(-c4ccc(C(=O)O)o4)c(N)c23)CO1	CSN deneddyl inh 61.8, HNF4A DNA FP 84.8
O=C(N/N=C/c1ccc([N+](=O)[O-])o1)c1cc2ccccc2o1	none
CCCCn1c(NC(=O)c2ccco2)c(S(=O)(=O)c2ccc(C)cc2)c2nc3ccccc3nc21	CSN deneddyl inh 54, HNF4A DNA FP 68
C=CCn1c(/N=C/c2ccc(N(C)C)cc2)nc2ccccc21	HNF4A DNA FP 59
O=Nc1c(O)c2ccccc2c2ccccc12	none
COc1ccc(/C(O)=C/c2nc3ccc(C(=O)NCCc4cccc(C)c4)cc3[nH]c2=O)cc1OC	HNF4A DNA FP 44
CCOC(=O)C1=C(N)n2c(s/c(=C\c3cccnc3)c2=O)=C(C(=O)OC)C1c1cccnc1 (stereo not drawn)	CSN deneddyl inh 67
CC(CC1C(C#N)=C(N)SC(N)=C1C#N)c1ccccc1 (stereo not drawn)	CSN deneddyl inh 57.9
CC(C)(C)n1nnnc1C(C1CC1)N1CCN(C/C=C/c2ccccc2)CC1 (stereo not drawn)	CSN deneddyl inh 51.2
CC(C)c1[nH]nc2c1C(c1cccc(C(F)(F)F)c1)N(Cc1ccccc1)C2=O (stereo not drawn)	none (no result: CSN deneddyl inh, HNF4A DNA FP)
O=C(c1ccc(Br)o1)N1CCC(Cc2ccccc2)CC1	CSN deneddyl inh 93
CC(Oc1ccccc1Cl)C(=O)N(Cc1ccco1)C1CCS(=O)(=O)C1 (stereo not drawn)	HNF4A DNA FP 31.2
CCC(=O)Nc1ccc(NCc2cccs2)cc1	none
O=S(=O)(Nc1ccc(F)cc1)c1ccc(NS(=O)(=O)c2cccs2)cc1	none
O=C(C(c1ccccc1)c1ccccc1)N(Cc1ccco1)C1CCS(=O)(=O)C1 (stereo not drawn)	none
NC(=O)CC(NC(=O)Cc1ccc(Br)cc1)c1ccc(NC2CCN(Cc3ccccc3)CC2)c([N+](=O)[O-])c1 (stereo not drawn)	CSN deneddyl inh 53
C[C@@H]1ON(C)[C@H]2C[C@H]3c4[nH]c5c(-c6ccc(F)cc6)cccc5c4CCN3C(=O)[C@@H]12	none (no result: CSN deneddyl inh, HNF4A DNA FP)
COc1cc(N2CCCC2)c(OC)cc1/C=C(/C#N)c1cccc(F)c1	CSN deneddyl inh 54 (no result: ASAP1 inh, ARFGAP1 inhibitor)
CC(C)CN1C(=O)NC(NC(=O)c2ccco2)(C(F)(F)F)C1=O (stereo not drawn)	HNF4A DNA FP 39
O=C(NC1CCN(C(=S)NCc2ccco2)CC1)NC12CC3CC(CC(C3)C1)C2	HNF4A DNA FP 43
c1ccc(Cc2cnc(N3CCN(Cc4csc5ccccc45)CC3)nc2)cc1	none (no result: CSN deneddyl inh, HNF4A DNA FP)
CCC(C)[C@H]1CNCCN1CCc1cccc2ccccc12 (stereo partly drawn)	none
Cc1cc(C)cc(NS(=O)(=O)c2cnc(Cl)c(Cl)c2)c1	HNF4A DNA FP 40
Cc1ccc(C(=O)NC2CCCCN(C)C2=O)c(C)c1 (stereo not drawn)	none (no result: CSN deneddyl inh, HNF4A DNA FP)
O=C1NC(=S)S/C1=C\c1ccc(SCc2ccccc2)o1	HNF4A DNA FP 35
CCOC(=O)N1CCN(/C=C(\C#N)c2nc3ccccc3s2)CC1	none
Cc1cc(N2CCN(C)CC2)nc2ccc(NC(=S)N3CCCCC3)cc12	none
COC(=O)c1sccc1-n1cccc1C(=O)C(=O)N1CCOCC1	HNF4A DNA FP 40
